Publication PMC8075810 (Cell Chemical Biology, 2021)

Key:
SCoV2 [1] = test: SCoV2 replication in hACE2-HeLa cells, NP western blot; type: cell-based, SARS-CoV2 (SZ02); conditions: 5 μM, 48 h
hACE2-HeLa cells = test: Cytotoxicity, CellTiter-Glo viability assay; type: cell-based, Human; conditions: 10 μM, 72 h
Method in brief: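 hACE2-HeLa cells grown in DMEM with 10% FBS and penicillin-streptomycin at 37°C, 5% CO2, and passaged before confluency. 2 x 10^3 cells/well were seeded in 384-well format and exposed to test compound at a range of concentrations for 72 h. Viability was read by CellTiter-Glo luminescence.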

SCoV2 [2] = conditions: hACE2-HeLa cells
[3] = tested on: NF-κB activation perturbed by SCoV2 PLpro; test: NF-κB activity luciferase-reporting assay; type: cell-based, Human
[4] = Stability in mouse plasma; type: in vitro ADME
[5] = Metabolic stability in mouse liver microsomes; type: in vitro ADME
Method in brief: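 It was then split into 7 aliquots, each given NADPH (3 mM solution added) or PBS alone and incubated at 37°C. Samples were diluted 1:1 with water and analysed by LC-MS.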

SCoV2 [6] = test: microbe, parasite or virus in culture; conditions: Severe acute respiratory syndrome coronavirus 2, read-out: IC50 (inhibition of SCoV2 replication)
[7] = tested on: 10 DUBs or DUB-like proteases, including USP14 and OTUB1; test: Inhibitor specificity assay; type: biochemical, Human; conditions: 19 at 10 μM, Ub-Rho substrate

Compound | NP level in infected hACE2-HeLa cells (SCoV2 [1]) | cytotoxicity (in words) (hACE2-HeLa cells) | therapeutic index (CC50/IC50) (SCoV2 [2]) | inhibition of SCoV2 replication (in words) (SCoV2 [2]; spike immunostaining) | recovery of NF-κB activation level [3] | half-life at 8.35 μM [4] [min] | half-life at 1 μM [5] [min] | IC50 (SCoV2 [6]) [nM] | inhibition of DUBs or DUB-like proteases [7]
C[C@H](c1cccc2ccccc12)N1CCC(C(=O)NCc2cccc(F)c2)CC1 [Inhibitor 11, (R)-N-(3-fluorobenzyl)-1-(1-(naphthalen-1-yl)ethyl)piperidine-4-carboxamide] | strongest | – | – | – | – | – | – | – | –
C[C@H](c1cccc2ccccc12)N1CCC(C(=O)NCc2cc(F)cc(NC(=O)N3CCN(C)CC3)c2)CC1 [Inhibitor 19, (R)-N-(3-fluoro-5-((1-(1-(naphthalen-1-yl)ethyl)piperidine-4-carboxamido)methyl)phenyl)-4-methylpiperazine-1-carboxamide] | – | neither 17 nor 19 showed detectable cytotoxicity | over 55 | significantly inhibit SCoV2 replication even at 400 nM | significantly recover | > 120 | 28 | 182 | none of these 10 proteases were significantly inhibited
